Measurements taken from ChEMBL document CHEMBL1130340, “Semisynthetic derivatives of purpuromycin as potential topical agents for vaginal infections” (1997).
Converted amounts (≈) assume the structure as drawn.

Key:
Type in all cases: functional
Streptococcus pneumoniae = assay: In vitro antimicrobial activity against Streptococcus pneumoniae L44
In short: (§1)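 Streptococci: broth microdilution MIC in Todd Hewitt broth; inoculum about 10^4 cfu/mL; 37 °C, 20–24 h.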

[1] = tested on: Staphylococcus epidermidis; assay: In vitro antimicrobial activity against Staphylococcus epidermidis ATCC 12228
In short: (§2)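 Broth microdilution MIC in Oxoid Iso-Sensitest broth; inoculum about 10^4 cfu/mL; 37 °C for 20–24 h.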

Neisseria gonorrhoeae = assay: In vitro antimicrobial activity against Neisseria gonorrhoeae L997
In short: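 Broth microdilution MIC in GC Base broth plus 1% (v/v) IsoVitaleX; inoculum about 10^4 cfu/mL; 37 °C.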

Candida [2] = assay: Minimum inhibition concentration for 50% inhibition against Candida species
In short: (§3)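 Candida: broth microdilution MIC in phosphate-buffered Yeast Nitrogen Base broth with glucose (1% w/v) and L-asparagine (0.15% w/v); inoculum about 10^4 cfu/mL; 37 °C, 20–24 h.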

Proteus vulgaris = assay: In vitro antimicrobial activity against Proteus vulgaris ATCC881; in short: as §2
Candida tropicalis [3] = assay: In vitro antimicrobial activity against Candida tropicalis; in short: as §3
[4] = tested on: Staphylococcus haemolyticus; assay: In vitro antimicrobial activity against Staphylococcus haemolyticus L602; in short: as §2
Pseudomonas aeruginosa = assay: In vitro antimicrobial activity against Pseudomonas aeruginosa ATCC 10145; in short: as §2
Escherichia coli = assay: In vitro antimicrobial activity against Escherichia coli L47; in short: as §2
Haemophilus influenzae = assay: In vitro antimicrobial activity against Haemophilus influenza ATCC 19418
In short: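 Broth microdilution MIC in Brain Heart Infusion broth plus 1% (v/v) supplement C; inoculum about 10^4 cfu/mL; 37 °C.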

Staphylococcus aureus [5] = assay: In vitro antimicrobial activity against Staphylococcus aureus L1 65 30% bovine serum
In short: (§4)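 Broth microdilution MIC against S. aureus L165 in Iso-Sensitest broth, 37 °C, 20–24 h.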

Gardnerella vaginalis [6] = assay: In vitro antimicrobial activity against Gardnerella vaginalis (MIC90)
In short: (§5)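 Agar dilution MIC in Casman medium with 5% (v/v) whole and 0.15% (v/v) lysed rabbit blood; inoculum about 10^5 cfu; 48 h at 37 °C under N2-CO2-H2 (80:10:10).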

Candida albicans [7] = assay: In vitro antimicrobial activity against Candida albicans (24); in short: as §3
Enterococcus faecalis = assay: In vitro antimicrobial activity against Enterococcus faecalis ATCC 7080; in short: as §2
Candida [8] = assay: Minimum inhibition concentration for 90% inhibition against Candida species; in short: as §3
Trichomonas vaginalis = assay: Antimicrobial activity against Trichomonas vaginalis
In short: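 Broth microdilution in Trichomonas Culture Medium Base plus 10% horse serum; about 10^5 cells/mL; 48 h at 37 °C under N2-CO2-H2; MIC read by microscopy for viable (motile) protozoa.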

Candida albicans [9] = assay: In vitro antimicrobial activity against Candida albicans L145; in short: as §3
Staphylococcus aureus [10] = assay: In vitro antimicrobial activity against Staphylococcus aureus L165; in short: as §2
Cutibacterium acnes = assay: In vitro antimicrobial activity against Propionibacterium acnes ATCC 6919
In short: (§6)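 Anaerobe MIC by broth microdilution in Wilkins-Chalgren broth; inoculum 5 × 10^5 cfu/mL; 37 °C.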

Staphylococcus aureus [11] = assay: In viro antimicrobial activity against Staphylococcus aureus L165 10 x e+6 cfu/ml; in short: as §4
Nakaseomyces glabratus = assay: In vitro antimicrobial activity against Candida glabrata (1); in short: as §3
Streptococcus pyogenes = assay: In vitro antimicrobial activity against Streptococcus pyogenes L49; in short: as §1
Gardnerella vaginalis [12] = assay: In vitro antimicrobial activity against Gardnerella vaginalis (MIC50); in short: as §5
Bacteroides fragilis = assay: In vitro antimicrobial activity against Bacteroides fragilis ATCC 25285; in short: as §6
Staphylococcus aureus [13] = assay: In vitro antimicrobial activity against Staphylococcus aureus L165 30% bovine serum; in short: as §4
Staphylococcus aureus [14] = assay: In viro antimicrobial activity against Staphylococcus aureus L16510 x e+6 cfu/ml; in short: as §4
Candida albicans [15] = assay: In vitro antimicrobial activity against Candida albicans(24); in short: as §3
Candida tropicalis [16] = assay: In vitro antimicrobial activity against Candida tropicalis (2); in short: as §3

SMILES | MIC (Streptococcus pneumoniae) [µg/mL] | MIC [1] [µg/mL] | MIC (Neisseria gonorrhoeae) [µg/mL] | MIC50 (Candida [2]) [µg/mL] | MIC (Proteus vulgaris) [µg/mL] | MIC [4] [µg/mL] | MIC (Pseudomonas aeruginosa) [µg/mL] | MIC (Escherichia coli) [µg/mL] | MIC (Haemophilus influenzae) [µg/mL] | MIC (Staphylococcus aureus [5]) [µg/mL] | MIC90 (Gardnerella vaginalis [6]) [µg/mL] | MIC (Enterococcus faecalis) [µg/mL] | MIC90 (Candida [8]) [µg/mL] | MIC (Trichomonas vaginalis) [µg/mL] | MIC (Candida albicans [9]) [µg/mL] | MIC (Staphylococcus aureus [10]) [µg/mL] | MIC (Cutibacterium acnes) [µg/mL] | MIC (Staphylococcus aureus [11]) [µg/mL] | MIC (Streptococcus pyogenes) [µg/mL] | MIC50 (Gardnerella vaginalis [12]) [µg/mL] | other results
COC(=O)c1cc2cc3c(c(O)c2c(=O)o1)OC1(CC2=C(O1)C(=O)c1c(O)c(N)cc(O)c1C2=O)CC3O (stereo unspecified) | 0.016 (≈ 0.0306 µM) | 0.03 (≈ 0.0573 µM) | 0.03 (≈ 0.0573 µM) | 64 (≈ 122 µM) | > 128 | 0.06 (≈ 0.115 µM) | > 128 | > 128 | 0.06 (≈ 0.115 µM) | 1 (≈ 1.91 µM) | 0.06 (≈ 0.115 µM) | 0.06 (≈ 0.115 µM) | 128 (≈ 245 µM) | 0.5 (≈ 0.955 µM) | 32 (≈ 61.1 µM) | 0.03 (≈ 0.0573 µM) | 0.008 (≈ 0.0153 µM) | 0.06 (≈ 0.115 µM) | 0.03 (≈ 0.0573 µM) | 0.06 (≈ 0.115 µM) | MIC (Candida tropicalis [3]): 128 µg/mL (≈ 245 µM); MIC (Candida albicans [7]): 2 µg/mL (≈ 3.82 µM); MIC (Nakaseomyces glabratus): 32 µg/mL (≈ 61.1 µM); MIC (Bacteroides fragilis): 0.06 µg/mL (≈ 0.115 µM)
COC(=O)c1cc2cc3c(c(O)c2c(=O)o1)OC1(CC2=C(O1)C(=O)c1c(O)c(NCc4ccccc4)cc(O)c1C2=O)CC3O (stereo unspecified) | 0.06 (≈ 0.0978 µM) | 0.13 (≈ 0.212 µM) | 0.25 (≈ 0.407 µM) | – | > 128 | 0.13 (≈ 0.212 µM) | > 128 | > 128 | 2 (≈ 3.26 µM) | – | – | 4 (≈ 6.52 µM) | – | – | > 128 | 0.5 (≈ 0.815 µM) | – | 1 (≈ 1.63 µM) | 1 (≈ 1.63 µM) | – | MIC (Staphylococcus aureus [13]): 32 µg/mL (≈ 52.2 µM)
COC(=O)c1cc2cc3c(c(O)c2c(=O)o1)OC1(Cc2c(O)c4c(c(O)c2O1)C(=O)C(OC)=CC4=O)CC3O (stereo unspecified) | 0.06 (≈ 0.111 µM) | 0.03 (≈ 0.0557 µM) | 0.06 (≈ 0.111 µM) | 1 (≈ 1.86 µM) | 32 (≈ 59.4 µM) | 0.03 (≈ 0.0557 µM) | > 128 | 8 (≈ 14.9 µM) | 0.03 (≈ 0.0557 µM) | 8 (≈ 14.9 µM) | 8 (≈ 14.9 µM) | 0.06 (≈ 0.111 µM) | 2 (≈ 3.71 µM) | 8 (≈ 14.9 µM) | 1 (≈ 1.86 µM) | 0.03 (≈ 0.0557 µM) | 0.03 (≈ 0.0557 µM) | – | 0.25 (≈ 0.464 µM) | 8 (≈ 14.9 µM) | MIC (Staphylococcus aureus [14]): 0.06 µg/mL (≈ 0.111 µM); MIC (Candida albicans [15]): 0.25 µg/mL (≈ 0.464 µM); MIC (Bacteroides fragilis): 0.25 µg/mL (≈ 0.464 µM); MIC (Candida tropicalis [16]): 128 µg/mL (≈ 238 µM)
